Data published in article PMC3319430 (Journal of Medicinal Chemistry, 2009).

What was measured:
[1] = cited from earlier work
[2] = cited from earlier work; remark: listed apart in the source
[3] = tested on: calcium-activated chloride channels; assay: UTP-induced chloride current in cystic fibrosis; assay type: cell-based, human; settings: 10 or 20 µM
How it was run: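 Short-circuit current in cystic fibrosis human bronchial epithelial cells on inserts in Ussing chambers. Krebs-bicarbonate solution on both sides, gassed with 5% CO2 in air, 37 °C. ENaC was blocked with 10 µM amiloride. Calcium-activated chloride channels were stimulated with 100 µM UTP, and test compound was added.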

[4] = tested on: renal cysts in E13.5 embryonic kidneys; assay: Embryonic kidney organ culture model of polycystic kidney disease; design: species or system mouse
How it was run: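 Metanephroi from E13.5 mouse embryos, on porous inserts in DMEM/Ham's F-12 with glutamine, HEPES, insulin, transferrin, selenium, prostaglandin E, T3 and antibiotics, 37 °C humidified CO2. Medium with 100 µM 8-Br-cAMP ± test compound replaced every 12 h. For preformed cysts, compound was added at day 3 of 8-Br-cAMP. Transmitted-light images were taken, and % cyst area = total cyst area/total kidney area; 6–8 kidneys.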

CFTR [5] = target: T1, CFTR (Homo sapiens, UniProt P13569); assay: Cell-attached single-channel patch-clamp recordings of CFTR; assay type: cell-based; settings: 1 µM
[6] = target: CFTR chloride conductance (Homo sapiens, UniProt P13569); assay: Apical membrane chloride current; assay type: cell-based
human wild-type CFTR = human wild-type CFTR (Homo sapiens, UniProt P13569); assay: Whole-cell patch-clamp in CFTR-expressing FRT cells; assay type: cell-based; settings: 500 nM; ±100 mV
CFTR [7] = target: T1, CFTR; assay: Fluorescence platereader assay of CFTR-mediated iodide influx; assay type: cell-based; settings: result in words
How it was run: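 FRT cells co-expressing human wild-type CFTR and YFP-H148Q halide sensor, assayed 48 h after plating at confluence. After PBS washes, cells were activated with 5 µM forskolin, 100 µM IBMX and 25 µM apigenin. Test compound was added 5 min later, 25 µM final, for 15 min. Fluorescence was read 2 s baseline, then 10 s after iodide-for-chloride PBS addition. Initial influx rate was fitted by nonlinear regression.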

T1 sequence (P13569 whole entry): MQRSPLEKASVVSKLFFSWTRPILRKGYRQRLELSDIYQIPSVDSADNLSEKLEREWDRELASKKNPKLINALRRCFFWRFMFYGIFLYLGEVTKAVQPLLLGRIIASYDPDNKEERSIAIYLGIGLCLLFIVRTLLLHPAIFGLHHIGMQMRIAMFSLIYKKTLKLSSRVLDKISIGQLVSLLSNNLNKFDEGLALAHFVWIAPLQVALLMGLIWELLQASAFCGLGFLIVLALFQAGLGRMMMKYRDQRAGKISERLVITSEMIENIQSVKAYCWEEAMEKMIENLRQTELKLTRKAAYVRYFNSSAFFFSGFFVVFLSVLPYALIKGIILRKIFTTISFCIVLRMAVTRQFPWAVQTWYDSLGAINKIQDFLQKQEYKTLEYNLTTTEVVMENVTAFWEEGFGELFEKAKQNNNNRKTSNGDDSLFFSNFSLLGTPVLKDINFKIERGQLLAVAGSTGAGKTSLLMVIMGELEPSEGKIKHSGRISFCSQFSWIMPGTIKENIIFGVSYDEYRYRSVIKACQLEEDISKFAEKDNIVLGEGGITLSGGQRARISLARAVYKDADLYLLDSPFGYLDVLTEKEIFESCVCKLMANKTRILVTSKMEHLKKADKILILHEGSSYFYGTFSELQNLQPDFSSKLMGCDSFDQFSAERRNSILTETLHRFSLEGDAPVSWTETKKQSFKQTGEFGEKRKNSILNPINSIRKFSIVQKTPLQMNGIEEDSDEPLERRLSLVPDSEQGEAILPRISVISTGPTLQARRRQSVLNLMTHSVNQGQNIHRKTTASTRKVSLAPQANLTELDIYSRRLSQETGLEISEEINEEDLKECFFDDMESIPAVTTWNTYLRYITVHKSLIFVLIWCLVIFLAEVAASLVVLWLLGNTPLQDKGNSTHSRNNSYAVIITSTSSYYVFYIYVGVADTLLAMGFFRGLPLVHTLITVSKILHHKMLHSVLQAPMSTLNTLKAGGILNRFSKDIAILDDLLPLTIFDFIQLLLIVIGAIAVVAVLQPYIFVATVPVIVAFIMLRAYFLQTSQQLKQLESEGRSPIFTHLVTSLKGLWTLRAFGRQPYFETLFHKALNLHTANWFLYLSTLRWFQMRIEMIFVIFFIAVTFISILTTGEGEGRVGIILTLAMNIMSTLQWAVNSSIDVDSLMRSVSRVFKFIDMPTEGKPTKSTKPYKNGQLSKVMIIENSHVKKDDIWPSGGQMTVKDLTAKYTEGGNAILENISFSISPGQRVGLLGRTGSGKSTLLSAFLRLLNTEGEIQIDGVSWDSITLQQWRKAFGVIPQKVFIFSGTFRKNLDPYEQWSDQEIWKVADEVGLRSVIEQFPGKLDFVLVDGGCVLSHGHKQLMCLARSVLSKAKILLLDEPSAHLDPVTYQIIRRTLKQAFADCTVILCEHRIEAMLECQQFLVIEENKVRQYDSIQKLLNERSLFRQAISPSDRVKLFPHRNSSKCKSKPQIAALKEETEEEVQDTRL
Sequence of CFTR chloride conductance (P13569 whole entry): as above
Sequence of human wild-type CFTR (P13569 whole entry): as above

## O=C(O)c1ccc(/C=C2\SC(=S)N(c3cccc(C(F)(F)F)c3)C2=O)cc1 [CFTRinh-172]
[1]
  Toxicity: low toxicity
[2]
  Aqueous solubility: low aqueous solubility

## Cc1ccc(C2Nc3ccccc3-n3c(-c4ccccc4)c4c(=O)n(C)c(=O)n(C)c4c32)o1 (stereo not shown) [PPQ-102, 7,9-Dimethyl-11-phenyl-6-(5-methylfuran-2-yl)-5,6-dihydropyrimido[4′,5′-3,4]pyrrolo[1,2-a]quinoxaline-8,10-(7H,9H)-dione]
[3]
  Inhibition of UTP-induced chloride currents: little inhibition
[4]; 0.5 µM, 100 µM 8-Br-cAMP, 4 days in culture
  Inhibition of cyst formation (percentage area occupied by cysts): > 60%
[4]; 2.5 µM removed after 3 days, 8-Br-cAMP continued
  Reversibility of cyst inhibition: reversible
[4]; 5 µM added at day 3 of 8-Br-cAMP, over 1 and 2 days
  Size of preformed cysts: remarkable reduction in cyst size
[4]; 2.5 and 5 µM, 100 µM 8-Br-cAMP, 4 days
  Cysts at 2.5 and 5 µM: near complete absence of cysts
[4]; in culture medium
  Kidney growth: did not affect kidney growth
CFTR [5]
  Mean channel closed time: greatly increased
  Mean channel open time: did not significantly change
CFTR [5]; +80 mV
  Unitary conductance: did not change
CFTR [5]; forskolin 10 µM and IBMX 100 µM, control 0.50 ± 0.04
  Channel open probability (Po): 0.14 ± 0.03
[6]; 30 min incubation with 2 µM followed by 10 min washout
  Reversibility of inhibition: complete restoration of CFTR chloride current
[6]; apigenin (100 µM) or IBMX (100 µM)
  Potency with apigenin or IBMX as agonists compared to CPT-cAMP: mildly reduced
Human wild-type CFTR
  CFTR current-voltage relationship after addition: remained linear

## Cc1ccc(C(=O)Nc2ccccc2-n2cc3c(c2-c2ccccc2)c(=O)n(C)c(=O)n3C)o1 [PPQ-102b, N-(2-(1,3-Dimethyl-2,4-dioxo-5-phenyl-3,4-dihydro-1H-pyrrolo[3,4-d]pyrimidin-6(2H)-yl)phenyl)-5-methylfuran-2-carboxamide]
CFTR [7]
  CFTR inhibition activity: abolished CFTR inhibition activity
